Screens (PubChem)
CAL PDZ FP-1: CAL PDZ (human) peptide binding inhibition | Q9HD26 | purified CAL PDZ, TMR-peptide fluorescence polarization, 1 h | inhibition, % at 24.9 µM | 300,000 compounds, 0.92% hits | AID 602252;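 active = mean inhibition of at least 30% with at least half of replicates also reaching 30%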;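 note: 0% = DMSO neutral control and 100% = excess unlabeled competitor peptide PRC23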
CAL PDZ FP-2: blocks peptide binding to human CAL PDZ domain; purified CAL PDZ, TMR-peptide fluorescence polarization, 1 h; 330,000 compounds, 0.02% hits; Q9HD26; inhibition, % at 20 µM;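 active = highest replicate inhibition of at least 40%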;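 note: plate controls were DMSO neutral control wells for no effect and unlabeled competitor peptide control wells for full effect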
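Material: tagged CAL PDZ protein CerCALP, purified; buffer or medium: sodium phosphate/NaCl buffer pH 7.4 with TCEP, IgG, Thesit; also added: fluorescent TMR peptide probe; schedule: 1 h incubation at room temperature before polarization reading; technique: fluorescence polarization from S- and P-plane intensities, G-factor corrected; control set: unlabelled peptide and DMSO controls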
ALR H2O2 inh: inhibitors of human sulfhydryl oxidase ALR | purified ALR, DTT oxidation, H2O2 HRP-luminol luminescence | inhibition, % (no concentration beside the values) | 290,000 compounds, 3.8% hits;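 active = mean replicate inhibition above about 79%, with every replicate also reaching it, limit read from the data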
Target sequence (P55789 whole entry, looked up): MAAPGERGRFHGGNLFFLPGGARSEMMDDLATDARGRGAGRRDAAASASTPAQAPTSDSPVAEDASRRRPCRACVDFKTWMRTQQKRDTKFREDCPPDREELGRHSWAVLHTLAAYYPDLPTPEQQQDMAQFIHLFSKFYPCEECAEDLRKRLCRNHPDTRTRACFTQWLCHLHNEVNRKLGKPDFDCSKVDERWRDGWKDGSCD
DYRK1A inh: Dyrk1A (rat) kinase inhibition | ADP-Glo luminescence, NFATc1 peptide | inhibition, % at 12.5 µM | 310,000 compounds, 0.43% hits; in the data active = inhibition above about 50%;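 note: plate controls were vehicle with enzyme for no effect and no enzyme for full effect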
Rtt109 Vps75: inhibitors of Candida albicans Rtt109/Vps75 histone acetyltransferase; Q5AAJ8; purified Rtt109/Vps75, ThioGlo CoA-SH fluorescence, 4 h; inhibition, % at 34.9 µM; 330,000 compounds, 0.16% hits;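 active = inhibition of at least 50% in every replicate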
Target sequence (Q5AAJ8 whole entry, looked up): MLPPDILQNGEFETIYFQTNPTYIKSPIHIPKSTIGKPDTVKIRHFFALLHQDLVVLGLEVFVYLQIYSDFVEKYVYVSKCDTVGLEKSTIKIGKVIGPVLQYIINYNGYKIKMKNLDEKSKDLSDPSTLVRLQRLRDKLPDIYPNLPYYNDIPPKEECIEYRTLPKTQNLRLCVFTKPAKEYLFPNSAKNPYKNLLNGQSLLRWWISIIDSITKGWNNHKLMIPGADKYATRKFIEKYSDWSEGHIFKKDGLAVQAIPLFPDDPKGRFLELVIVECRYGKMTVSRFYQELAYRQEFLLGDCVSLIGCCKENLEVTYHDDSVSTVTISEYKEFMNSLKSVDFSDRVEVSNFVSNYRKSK
* = called active by the depositor; ? = inconclusive; · = not tested or not shown. Only some compounds are listed: those with a hit (about 4.3% of all), similar ones and a draw of the others.

SMILES | CAL PDZ FP-1 | CAL PDZ FP-2 | ALR H2O2 inh | DYRK1A inh | Rtt109 Vps75
O=C(CCN1C(=O)C2C3C=CC(C3)C2C1=O)N1CCN(c2ccc(F)cc2)CC1 (stereo not drawn) | -1 | -3 | 97* | 0 | -2
NNC(=S)Nc1cccc(-c2n[nH]c(=S)o2)c1 | · | 1 | 98* | 13 | -3
COc1cccc(N2CCN(c3ccc4nnc(CCC(=O)N5CCC(C)CC5)n4n3)CC2)c1 | -5 | -2 | 99* | -5 | -19
O=C(CCN1CCN(c2ccccc2)CC1)NNC(=S)Nc1ccccc1Cl | 41* | -1 | 48 | · | -4
Cn1c(-c2ccccc2)cnc1NCc1cccc([N+](=O)[O-])c1 | · | 0 | 43 | -2 | 5
COc1cccc(N2CCN(Cc3nc(N)nc(Nc4ccccc4)n3)CC2)c1 | -6 | -1 | 97* | -1 | 0
CCOc1ccc(/C=N/n2c(-c3ccccc3)n[nH]c2=S)cc1 | -7 | · | -3 | -3 | -1
Cc1ccc(CCNc2ccc3ccccc3c2)cn1 | -2 | -1 | 99* | 13 | 8
CCN(CC)CCCn1c(=S)[nH]c2cc(Cl)ccc2c1=O | -4 | · | 64 | 4 | 20
CC1CN(C(=S)Nc2ccc(Cl)cc2)CC(C)O1 (stereo not drawn) | · | -1 | -7 | · | 1
Cc1ccc2c(c1)N(CC(=O)NCC1CCCO1)C(=O)C(C(C)C)O2 (stereo not drawn) | 0 | -2 | 2 | -2 | -1
CN(CC(=O)Nc1cccc(Cl)c1)S(=O)(=O)c1ccc2[nH]c(=O)oc2c1 | 1 | -3 | -7 | -7 | 4
COc1ccc(CN(C)Cc2nc3scc(-c4ccccc4)c3c(=O)[nH]2)cc1OC | -9 | -1 | -1 | 1 | -9
Cc1ccc(-c2cn3c(n2)SCC3)cc1 | -5 | 0 | 98* | 1 | -1
COCc1nnc(NC(=O)c2cccc(NC(=O)C(C)C)c2)s1 | -2 | 2 | 0 | · | 6
CN(c1nc2nonc2nc1NC1CC1)C1CCOC1 (stereo not drawn) | -8 | -2 | -5 | 1 | 3
CCC(C)N(C(=O)CSc1ccc(NC(C)=O)cc1)C1CCS(=O)(=O)C1 (stereo not drawn) | · | -1 | 88* | -3 | 2
O=C1c2ccccc2C(=O)C1(O)O | · | · | -46 | · | ·
COc1cc(/C=N/Nc2ccc(C(F)(F)F)cn2)cc(OC)c1O | -2 | 1 | · | 8 | 4
CC(=O)Nc1nc(=S)n(-c2ccccc2)[nH]1 | · | -1 | ? | -6 | -6
Cc1nnc(NC(=O)CSc2nnc(C)c(=O)n2N)s1 | 10 | -2 | -14 | -1 | -3
CCCn1cnc2scc(-c3ccc(C)cc3)c2c1=O | -9 | -3 | -1 | -2 | -1
C=CCn1c(C)cc(C(=O)COC(=O)c2ccc(N)c([N+](=O)[O-])c2)c1C | -5 | 0 | 5 | 0 | -5
CC(C)(C)c1ccc(-n2ncc3c2CCCC3NC(=O)C2(C(N)=O)CC2)cc1 (stereo not drawn) | 1 | -2 | · | -6 | 1
O=C(CSc1ccccc1)N1CCCC(Nc2ccccc2)C1 (stereo not drawn) | 61* | 1 | 66 | -3 | -3
SMILES | CAL PDZ FP-1 | CAL PDZ FP-2 | ALR H2O2 inh | DYRK1A inh | Rtt109 Vps75
Cc1ncc(CO)c(/C=N/Nc2cccc(Cl)n2)c1O | -6 | -1 | 86* | 9 | 1
O=C(Nc1ccc(F)cc1F)C1CCCN1S(=O)(=O)c1cccc2nsnc12 (stereo not drawn) | -3 | -1 | 4 | -3 | 1
COc1cc(OC)cc(-c2n[nH]c(=S)n2-c2ccc3c(c2)OCO3)c1 | 1 | -1 | · | -12 | -7
O=C(CN(C(=O)CCC(=O)Nc1nccs1)c1ccc(F)cc1)NCCc1ccccc1 | 7 | -3 | 0 | -7 | 1
CCN(CC)S(=O)(=O)c1ccc(C)c(N=C=S)c1 | -4 | -1 | -4 | -4 | -4
N/C(=N\NC(=O)c1cccs1)c1cc2cc(Cl)ccc2oc1=O | 1 | -1 | · | 4 | 5
CN1CCN(C=NC2=NN(c3cccc(C(F)(F)F)c3)CC2)CC1 | -1 | 0 | 99* | -1 | 2
CC(=O)N1/C(=C/c2ccc(N(C)C)cc2)C(=O)c2ccccc21 | -2 | 0 | · | 2 | -2
CCOc1ccccc1NC(=S)N1CCN(c2ccccc2)CC1 | -5 | 0 | 98* | -1 | -3
Nc1ccc(OCc2ccco2)cc1 | 5 | -2 | 1 | -1 | 7
CCOC(=O)CNC(=O)CSc1nc(Cc2cccs2)nc2ccccc12 | 1 | -2 | 79* | 3 | -198
CS(=O)(=O)c1ccc(C(=O)NCCN2C(=O)S/C(=C\c3cccnc3)C2=O)cc1[N+](=O)[O-] | -3 | 16 | 100* | 6 | 0
CN1CCN(NC(=O)CN2C(=O)/C(=C/c3ccccc3Cl)SC2=S)CC1 | · | -3 | 99* | 6 | 25
Cc1ccc(S(=O)(=O)N2CCN(CC(=O)N/N=C\c3ccc(O)c(O)c3)CC2)cc1 | 6 | 1 | 99* | 5 | 9
Cc1c(NS(=O)(=O)c2cc(C(=O)NCc3cccc(Cl)c3)ccc2Cl)c(=O)n(-c2ccccc2)n1C | 0 | -2 | · | 2 | -4
CCOC(=O)c1sc(NC(=O)Nc2ccc(Cl)cc2)nc1C | 52* | 0 | -11 | 3 | 1
Cc1cc(C)c(NC(=O)COC(=O)/C=C/c2cccs2)c(C)c1 | -5 | 0 | -8 | 2 | 9
CNC(=O)c1ccccc1-c1cn(C)c2ccccc2c1=O | 1 | 0 | -12 | · | -2
CC(=O)Nc1ccc(NC(=O)COC(=O)Cc2c[nH]c3ccccc23)cc1 | 0 | 0 | 83* | 1 | -10
O=C(NC1CCCCC1)C(c1ccccc1)N1CCc2ccccc21 (stereo not drawn) | 5 | -1 | 98* | -1 | 1
CC(=O)N1CCN(c2ccc(NC(=O)c3ccco3)cc2)CC1 | · | -1 | 26 | -4 | -21
Cc1cc(C(=O)NNC(=O)c2cccc(C(F)(F)F)c2)no1 | 45* | -1 | 3 | 4 | -10
Cc1ccc(-c2nc(CSCC(=O)N3CCCC3)c(C)o2)cc1 | -2 | 0 | 99* | -5 | 10
Cc1ccc(N2CC(NS(=O)(=O)c3cccs3)CC2=O)cc1 (stereo not drawn) | -2 | -1 | · | 1 | 1
CCOC(=O)c1c(-c2ccco2)csc1NC(=O)COC(=O)c1cnc(C)cn1 | -7 | -2 | · | 0 | -1
SMILES | CAL PDZ FP-1 | CAL PDZ FP-2 | ALR H2O2 inh | DYRK1A inh | Rtt109 Vps75
CN(c1ccccc1)S(=O)(=O)c1cccc(C(=O)NCCc2ccc(O)c(O)c2)c1 | 1 | -2 | 93* | 5 | 17
CCc1cc(C(=O)NCC(c2cccs2)N2CCOCC2)sc1C (stereo not drawn) | -2 | -2 | -2 | 0 | 2
Cc1nn(C2CC(O)C(O)C(CO)O2)c(=O)[nH]c1=O (stereo not drawn) | -2 | 0 | · | -9 | 3
O=C(CSCC(=O)OCn1nnc2ccccc2c1=O)Nc1ccc(Cl)cc1 | -2 | -3 | 98* | 1 | -7
CCCC(=O)N(CCN1CCOCC1)c1nc2cc(C)c(C)cc2s1 | 13 | -1 | 95* | 5 | 1
CN(CC(=O)Nc1ccccc1Cl)C(=O)CN1C(=O)NC(c2ccccc2)(c2ccccc2)C1=O | 85* | -2 | -1 | 1 | 12
